# Data published in PubChem BioAssay.
# A number with no mark means an inactive call. Results filed as inconclusive are left out. Calls of active or inactive are those of the source.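 The calls were made as follows, unless noted: active = growth inhibition above 25% in both replicates, a cutoff set 3 SD above the mean; inconclusive = above 25% in only one replicate; inactive = the rest.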
# Experiments:
# [1] = S. cerevisiae growth inhibition in permissive medium (OD615), pilot counter-assay for S. cerevisiae lifespan shortening project, permissive growth control (AID 705); details: OD615, 24 h, at 10 µM, active compounds read high
# Outline: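 Material: engineered DeaD yeast; Compound: one dose 10 µM, DMSO 0.25% final; Detection: absorbance (optical density) at 615 nm; Buffer or medium: permissive raffinose/galactose medium; Timing: 24 h exposure, 30 °C.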
# [2] = S. cerevisiae growth inhibition in restrictive medium, OD615, pilot screen, restrictive growth control, yeast lifespan reduction project (AID 706;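 active = growth inhibition above a set limit, 3 SD over mean compound inhibition, in both replicates, cut at about 43% in these data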;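 also: modified DeaD lifespan yeast strain shifted to restrictive glucose medium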); details: OD615, 48 h, at 10 µM, active compounds read high
# Outline: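 Buffer or medium: restrictive glucose medium (CSMM-D); test system: modified S. cerevisiae; doses: single dose of 10 µM compound final, 0.25% DMSO; schedule: 48 h compound exposure at 30 °C; detection: absorbance (optical density) measured at 615 nm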
# [3] = doxorubicin toxicity protection in MRP-1 cells – H69AR cells, CellTiter-Glo, duplicate, MRP-1 activator project, pilot screen (AID 807;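 active = viability increase at or above a cutoff of the median across tested compounds plus 3 SD, cut at about 8.5% in these data, passing the limit was not always enough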;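 also: compound pretreatment 18-22 h then 72 h combined with doxorubicin; 0% = doxorubicin alone and 100% = vehicle without doxorubicin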); details: H69AR viability with doxorubicin, CellTiter-Glo luminescence; at 10 µM; active compounds read high
# [4] = viability of HCT116 without oncogenic beta-catenin – human colon tumor cells, pilot screen (AID 823;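 active = cell viability at or below a set limit in both duplicate runs, the limit being the all-compound median minus 4 SD, cut at about 23% in these data, passing the limit was not always enough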;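 also: 0% = wells killed by 20 µM Hyamine and 100% = untreated DMSO cell wells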); details: HCT116 beta-catenin knockout viability, CellTiter-Glo, 60 h; at 10 µM; active compounds read low
# [5] = viability of PTEN-null HCT116 cells – cell-based, HCT116 clonal line, CellTiter-Glo, pilot screen (AID 824;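 active = viability at or below 27.92% in each of two runs, the all-compound median minus 4 SD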;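 also: 0% = 20 µM Hyamine control and 100% = vehicle cell control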); details: HCT116 PTEN-deleted viability, 60 h, at 10 µM, active compounds read low
# [6] = RAM pathway blockade in budding yeast – dse1pr::URA3 reporter, 5-FOA selection, pilot screen (AID 869;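 active = inhibition over a set limit, the all-compound mean plus 3 SD, in both replicate runs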;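 also: 0% = DMSO wells with no growth and 100% = 10 µM 1-NA-PP1 with full growth; RAM network block rescues cells from 5-FOA so hits raise OD615 growth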); details: S. cerevisiae dse1pr::URA3 5-FOA growth, OD615, 2 d; at 10 µM; active compounds read high; strain carries analog-sensitive mutant Cbk1 kinase
# [7] = RAM signaling pathway blockade in yeast – S. cerevisiae, Pdr1DBD-CYC8 efflux-inhibited sensitized strain, primary screen (AID 1298;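 active = RAM network inhibition above 8.4% in each of two replicates, 3 SD over the compound average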;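 also: 0% = DMSO untreated cells without growth and 100% = 10 µM 1-NA-PP1 full growth; higher means more yeast growth rescued from 5-FOA killing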); details: S. cerevisiae cbk1-as DSE1-URA3 strain, 5-FOA growth OD615, 2 d; at 50 µM; active compounds read high
SMILES,growth inhibition [1] [%],growth inhibition [2],viability increase [3] [%],viability [4] [%],viability [5] [%],inhibition [6] [%],RAM network inhibition [7] [%]
CCC(CO)N=CC1=C(O)CC(C)(C)CC1=O (stereo not given),3.97,-5.8%,-0.8,102,98.8,-0.06,0.21
Cc1noc(NS(=O)(=O)c2ccc(NC(=O)CSc3nc4c(cc3C#N)CCC4)cc2)c1C,4.79,48% (active),1.01,107,98.3,0.805,8.22
COc1ccccc1C1C(C(N)=O)=C(C)Nc2nc(-c3ccc(Cl)cc3)nn21 (stereo not given),-5.66,0.335%,-1.26,95,92.4,-0.455,-1.72
CC(C)CNS(=O)(=O)c1ccc(S(=O)(=O)N2CCN(CCC#N)CC2)cc1,-11.7,-4.15%,-0.2,99.6,103,0.85,-0.19
Clc1ccccc1OCCN1CCCCC1,-14.4,-20.6%,0.57,85.5,96.2,0.6,6.74
COc1cccc(C2N(c3ccc(Cl)cc3)C(=O)C3CCCN32)c1 (stereo not given),-5.56,1.89%,0.15,97.5,94.5,1.04,0
CCOC(=O)c1cc2c(=O)n3ccccc3nc2n(CCOC)c1=NC(=O)C(C)(C)C,-6.44,-18.2%,-3.78,93.6,96.9,-0.545,5.12
Cc1ccc(S(=O)(=O)N=C2SCCCS2)cc1,-3.74,6.67%,-2.68,99.2,99.5,1.31,2.39
COc1ccc(CC2CCOC2=O)cc1 (stereo not given),-10.7,-8.8%,0.08,98,93.9,1.93,-0.09
O=c1oc2ccccc2n1CCCOc1ccccc1,1.24,-1.04%,1.28,98.1,96.5,2.02,1.62
Cn1c(=O)c2c(nc(CN3CCOCC3)n2CCc2ccccc2)n(C)c1=O,-8.53,-15.8%,3.73,95,94.7,1.48,0.56
CC(C)(C)NC(=O)Cn1c(=O)oc2cc(S(=O)(=O)N3CCc4ccccc43)ccc21,0.45,-12.1%,-3.16,90,89.5,0.05,7.21
Cc1cc(N=CC2=C(O)CC(C)(C)CC2=O)no1,-11.7,-3.7%,0.49,93.2,104,1.94,1.04
CCOc1ccc(C2CC(c3cccc(OC)c3)n3nc(N)nc3N2)cc1 (stereo not given),0.02,5.62%,0.88,109,92.3,0.875,4.58
Cn1c(NC(=O)c2cccc(C(F)(F)F)c2)cc(=O)n(C)c1=O,-16,-5.14%,-2.74,98.8,94.5,0.925,1.89
CN(C)CCCN1C(=O)c2oc3ccc(F)cc3c(=O)c2C1c1cccnc1 (stereo not given),4.42,7.96%,-1.1,107,98.7,2.9,2.14
O=C(O)C1CCCN1S(=O)(=O)c1cc(Cl)ccc1Cl (stereo not given),-3.73,-6.05%,1.55,92.5,102,0.535,4.12
COc1cccc(NC=C2C(=O)OC(C)(C)OC2=O)c1,-11,-2.86%,-1.97,98.7,106,0.94,2.55
COc1ccc(N2CCN(CCCNS(=O)(=O)c3ccc4c(c3)oc(=O)n4C)CC2)cc1,-8.8,2.4%,0.06,94.3,97.4,1.25,6.05
CC(=O)Oc1c2occc2cc2ccc(=O)oc12,-10.4,-1.74%,-2.14,92.7,90.5,0.425,-1.95
COCc1cc(=O)n2c(-c3ccc(C)cc3)n[nH]c2n1,-9.25,6.96%,-0.72,95.8,92.1,2.2,1.28
COC(=O)C(C)Sc1ccc2nnc(-c3cccc(F)c3)n2n1 (stereo not given),8.96,14.9%,-3.98,94.7,87.4,2.51,0.15
COc1cc(C(=O)Nc2nnc(C)s2)cc(OC)c1OC,-12.2,-5.23%,-2,95.2,82.3,2.54,2.16
O=c1c2ccccc2c2ccccc2c(=O)n1CC1CCCO1 (stereo not given),2.77,0.685%,-2.2,101,89.6,0.305,12.7
COCCn1c(SCC(=O)NCC2CCCO2)nc2c(c1=O)SC(C)C2 (stereo not given),-7.14,-0.265%,-0.65,110,109,1.19,3.08
